Laboratory results published in ChEMBL document CHEMBL1156631 (J Med Chem, 2008).

What was measured:
[1] = target: T1, Cannabinoid receptor 2 (Homo sapiens, UniProt P34972); assay: Agonist activity at human recombinant CB2 receptor expressed in Sf9 cells by GTP-europium binding assay relative to CP-55940
How it was run: (§1)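 Membranes were from Sf9 insect cells cotransfected with CB1 or CB2 plus Gαi3 (Bmax 1.7 pmol/mL). Compound (0.01 nM–10 µM, 1% DMSO final) was added to buffer with Hepes, BSA, 10 mM MgCl2, 150 mM NaCl, 5 µM GDP, 10 nM GTP-europium, saponin and membranes (CB1 4.5 µg/well, CB2 14 µg/well). Incubation was 45 min at room temperature, then filtration and washing, with fluorescence read at 615 nm. 100% efficacy was set by 3 µM reference agonist.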

[2] = target: T1, Cannabinoid receptor 2; assay: Agonist activity at human recombinant CB2 receptor expressed in Sf9 cells by GTP-europium binding assay
How it was run: as §1, with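 “µg/well).” for “µg/well). Incubation was 45 min at room temperature, then filtration and washing, with fluorescence read at 615 nm.”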

[3] = target: T2, Cannabinoid receptor 2 (Rattus norvegicus, UniProt Q9QZN9); assay: Agonist activity at rat recombinant CB2 receptor expressed in CHO-K1 cells assessed as inhibition of forskolin-stimulated intracellular cAMP level; type: functional, cell-based
T2 sequence (Q9QZN9 whole entry): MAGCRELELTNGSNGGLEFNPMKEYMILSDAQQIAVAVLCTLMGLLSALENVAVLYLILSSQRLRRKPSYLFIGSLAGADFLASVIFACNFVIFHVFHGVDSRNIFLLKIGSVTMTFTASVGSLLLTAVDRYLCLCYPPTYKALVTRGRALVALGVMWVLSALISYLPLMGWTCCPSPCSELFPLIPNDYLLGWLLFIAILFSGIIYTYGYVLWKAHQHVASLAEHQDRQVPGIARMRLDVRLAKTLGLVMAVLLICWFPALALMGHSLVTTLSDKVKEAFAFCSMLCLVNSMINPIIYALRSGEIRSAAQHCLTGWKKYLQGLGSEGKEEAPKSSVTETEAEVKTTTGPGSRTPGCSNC
How it was run: (§2)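 CHO-K1 cells stably expressing human or rat CB1 or CB2 were used. Compounds were diluted from DMSO into HBSS/HEPES/BSA buffer containing 60 µM forskolin, then combined with 5000 cells/well plus Alexa647 anti-cAMP antibody, 1 h at room temperature. A biotinylated-cAMP detection mix was added for another 1 h. Emission at 665 nm gave concentration-response curves and EC50; Emax is expressed as a percentage of the reference agonist maximum.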

[4] = target: T3, Cannabinoid receptor 1 (Homo sapiens, UniProt P21554); assay: Agonist activity at human recombinant CB1 receptor expressed in CHO-K1 cells assessed as inhibition of forskolin-stimulated intracellular cAMP level; type: functional, cell-based
How it was run: as §2, with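 “h.” for “h. Emission at 665 nm gave concentration-response curves and EC50; Emax is expressed as a percentage of the reference agonist maximum.”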

[5] = target: T4, Cannabinoid receptor 2 (Rattus norvegicus) (UniProt Q9QZN9); assay: Agonist activity at rat recombinant CB2 receptor expressed in CHO-K1 cells assessed as inhibition of forskolin-stimulated intracellular cAMP level relative to CP-55940; type: functional, cell-based; how it was run: as §2
T4 sequence (whole entry): T2 sequence (Q9QZN9 whole entry)

[6] = target: T1, Cannabinoid receptor 2; assay: Agonist activity at human recombinant CB2 receptor expressed in CHO-K1 cells assessed as inhibition of forskolin-stimulated intracellular cAMP level; type: functional, cell-based
How it was run: as §2, with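 “h.” for “h. Emission at 665 nm gave concentration-response curves and EC50; Emax is expressed as a percentage of the reference agonist maximum.”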

[7] = target: T3, Cannabinoid receptor 1; assay: Agonist activity at human CB1 receptor expressed in Sf9 cells by GTP-europium binding assay
How it was run: as §1, with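 “µg/well).” for “µg/well). Incubation was 45 min at room temperature, then filtration and washing, with fluorescence read at 615 nm.”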

[8] = target: T3, Cannabinoid receptor 1; assay: Agonist activity at human recombinant CB1 receptor expressed in Sf9 cells by GTP-europium binding assay relative to CP-55940; how it was run: as §1
[9] = target: T1, Cannabinoid receptor 2; assay: Agonist activity at human recombinant CB2 receptor expressed in CHO-K1 cells assessed as inhibition of forskolin-stimulated intracellular cAMP level relative to CP-55940; type: functional, cell-based; how it was run: as §2
[10] = target: T3, Cannabinoid receptor 1; assay: Agonist activity at human recombinant CB1 receptor expressed in CHO-K1 cells assessed as inhibition of forskolin-stimulated intracellular cAMP level relative to CP-55940; type: functional, cell-based; how it was run: as §2
[11] = target: Cannabinoid receptor 1 (Rattus norvegicus, UniProt P20272); assay: Agonist activity at rat recombinant CB1 receptor expressed in CHO-K1 cells assessed as inhibition of forskolin-stimulated intracellular cAMP level; type: functional, cell-based
How it was run: as §2, with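 “h.” for “h. Emission at 665 nm gave concentration-response curves and EC50; Emax is expressed as a percentage of the reference agonist maximum.”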

[12] = target: Cannabinoid receptor 1 (Rattus norvegicus) (UniProt P20272); assay: Agonist activity at rat recombinant CB1 receptor expressed in CHO-K1 cells assessed as inhibition of forskolin-stimulated intracellular cAMP level relative to CP-55940; type: functional, cell-based; how it was run: as §2
Sequence of Cannabinoid receptor 1 (Rattus norvegicus) (P20272 whole entry): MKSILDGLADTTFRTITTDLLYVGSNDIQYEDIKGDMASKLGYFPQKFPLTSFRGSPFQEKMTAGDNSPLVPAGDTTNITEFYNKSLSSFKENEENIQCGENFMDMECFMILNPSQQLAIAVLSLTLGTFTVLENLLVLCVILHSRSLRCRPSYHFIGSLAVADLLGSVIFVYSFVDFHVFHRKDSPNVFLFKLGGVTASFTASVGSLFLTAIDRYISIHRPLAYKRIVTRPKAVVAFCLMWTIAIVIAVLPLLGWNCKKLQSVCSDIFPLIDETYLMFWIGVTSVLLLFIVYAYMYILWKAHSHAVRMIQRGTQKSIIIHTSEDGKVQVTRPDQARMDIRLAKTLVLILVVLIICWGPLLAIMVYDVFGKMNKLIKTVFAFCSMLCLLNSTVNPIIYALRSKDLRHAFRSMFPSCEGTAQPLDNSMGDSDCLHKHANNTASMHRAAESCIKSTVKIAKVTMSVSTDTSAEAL

Sequence of Cannabinoid receptor 1 (Rattus norvegicus, UniProt P20272) (P20272 whole entry): as above
T1 sequence (P34972 whole entry): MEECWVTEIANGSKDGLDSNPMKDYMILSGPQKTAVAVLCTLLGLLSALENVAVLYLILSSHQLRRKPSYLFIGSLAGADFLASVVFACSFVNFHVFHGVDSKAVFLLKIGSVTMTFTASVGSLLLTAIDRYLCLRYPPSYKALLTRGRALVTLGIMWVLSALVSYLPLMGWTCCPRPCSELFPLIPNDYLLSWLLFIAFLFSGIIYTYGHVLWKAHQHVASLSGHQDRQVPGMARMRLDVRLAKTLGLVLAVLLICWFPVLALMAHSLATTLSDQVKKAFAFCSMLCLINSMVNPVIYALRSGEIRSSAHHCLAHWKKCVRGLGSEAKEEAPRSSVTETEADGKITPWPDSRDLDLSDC
T3 sequence (P21554 whole entry): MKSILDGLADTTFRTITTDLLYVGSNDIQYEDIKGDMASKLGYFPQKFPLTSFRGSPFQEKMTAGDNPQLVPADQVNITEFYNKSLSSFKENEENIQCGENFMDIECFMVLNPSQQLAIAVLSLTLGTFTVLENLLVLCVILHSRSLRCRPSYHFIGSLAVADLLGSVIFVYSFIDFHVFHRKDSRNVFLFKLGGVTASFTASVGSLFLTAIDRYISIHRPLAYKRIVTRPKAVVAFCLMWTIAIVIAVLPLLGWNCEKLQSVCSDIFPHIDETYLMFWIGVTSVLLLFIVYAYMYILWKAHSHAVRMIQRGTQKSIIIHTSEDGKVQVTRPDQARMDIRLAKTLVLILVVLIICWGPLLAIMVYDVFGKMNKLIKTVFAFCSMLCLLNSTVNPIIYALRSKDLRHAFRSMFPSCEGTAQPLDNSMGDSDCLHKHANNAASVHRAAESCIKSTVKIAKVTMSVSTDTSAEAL

Compound	Emax [1]	EC50 [2]	EC50 [3]	EC50 [4]	Emax [5]	EC50 [6]	EC50 [7]	Emax [8]	Emax [9]	Emax [10]	EC50 [11]	Emax [12]
CCn1c2ccccc2c2cc(NC(=O)CCc3nc(-c4ccccc4)no3)ccc21	100%	150 nM										
CCCCCCC(C)(C)c1ccc([C@@H]2C[C@H](O)CC[C@H]2CCCO)c(O)c1 [CP-55940]			0.34 nM									
CC(C)(C)c1cc(NC(=O)CCc2nc(-c3ccc(F)cc3Cl)no2)no1	120%	0.2 nM	0.4 nM	> 1000 nM	100%	0.7 nM	1600 nM	103%	96%	48%	170 nM	110%
Fc1ccc(-c2noc(CCCOc3cnc4ccc(Cl)cc4c3)n2)c(Cl)c1	110%	7.2 nM	5.1 nM	990 nM	99%	3.6 nM	1100 nM	92%	99%	48%	83 nM	98%
CCn1c2ccccc2c2cc(NC(=O)CCc3cc(-c4ccccc4F)no3)ccc21	64%	270 nM					> 10000 nM					
CCn1c2ccccc2c2cc(NC(=O)CCc3nc(-c4ccc(F)cc4Cl)no3)ccc21	98%	1.8 nM	0.4 nM	> 1000 nM	98%	0.6 nM	1200 nM	65%	100%	20%	330 nM	79%
CCn1c2ccccc2c2cc(NC(=O)CCc3nc(-c4ccc(F)cc4C#N)no3)ccc21	120%	0.85 nM	0.13 nM	> 1000 nM	130%	0.33 nM	709 nM	39%	110%	12%	240 nM	84%
CCn1c2ccccc2c2cc(NC(=O)CCc3nc(-c4cccc(Cl)c4)no3)ccc21	87%	410 nM					> 10000 nM					
N#Cc1cc(NCCCc2nc(-c3ccc(F)cc3Cl)no2)cnc1OCC(F)(F)F	110%	31 nM	130 nM	> 1000 nM	85%	360 nM	1300 nM	24%	87%		> 1000 nM	
CCn1c2ccccc2c2cc(NC(=O)CCc3nc(-c4ccccc4C(C)C)no3)ccc21	88%	670 nM					> 10000 nM					
CC(C)(C)c1ncc(OCCCc2nc(-c3ccc(F)cc3Cl)no2)cn1	110%	4.9 nM	16 nM	1500 nM	100%	24 nM	610 nM	99%	91%	63%	540 nM	86%
CCn1c2ccccc2c2cc(NC(=O)CCn3nnc(-c4ccccc4F)n3)ccc21	93%	200 nM	97 nM	> 1000 nM	90%	690 nM	> 10000 nM		88%		> 1000 nM	
CC(C)(C)c1cc(NCCCc2nc(-c3ccc(F)cc3Cl)no2)no1	110%	27 nM	190 nM	> 1000 nM	82%	130 nM	670 nM	33%	90%		> 1000 nM	
CCn1c2ccccc2c2cc(NC(=O)CCc3cc(-c4ccccc4F)[nH]n3)ccc21		> 10000 nM					> 10000 nM					
CCn1c2ccccc2c2cc(NC(=O)CCn3cc(-c4ccccc4F)nn3)ccc21	15%	470 nM					> 10000 nM					
CCn1c2ccccc2c2cc(NC(=O)CCc3nc(-c4ccncc4C#N)no3)ccc21	110%	3.8 nM	1.3 nM	> 1000 nM	110%	> 2.6 nM	> 10000 nM		100%		> 1000 nM	
CC(C)(C)c1ncc(NC(=O)CCc2nc(-c3ccc(F)cc3Cl)no2)cn1	91%	5.4 nM	1.3 nM	> 1000 nM	99%	2.9 nM	> 10000 nM		97%		570 nM	67%
CCn1c2ccccc2c2cc(NC(=O)CCc3nc(-c4ccccc4Cl)no3)ccc21	100%	6 nM					> 10000 nM					
CCn1c2ccccc2c2cc(NC(=O)CCc3noc(-c4ccccc4F)n3)ccc21	76%	190 nM					> 10000 nM					
CCn1c2ccccc2c2cc(NC(=O)CCc3nc(-c4ccc(F)cc4C)no3)ccc21	120%	0.089 nM	0.27 nM	> 1000 nM	110%	0.47 nM	1400 nM	24%	100%		280 nM	81%
CCn1c2ccccc2c2cc(NC(=O)CCc3nc(-c4ccccc4F)co3)ccc21	46%	2000 nM					> 10000 nM					
CC(C)c1ccc(NC(=O)CCc2nc(-c3ccc(F)cc3Cl)no2)cc1	130%	10 nM					2000 nM	23%				
O=C(CCc1nc(-c2ccc(F)cc2Cl)no1)Nc1ccc(C(F)(F)F)c(Cl)c1	120%	62 nM	79 nM	> 1000 nM	100%	25 nM	> 10000 nM		97%		> 1000 nM	
CCn1c2ccccc2c2cc(NC(=O)CCc3nc(-c4ccc(F)cc4)no3)ccc21	95%	9.8 nM	3.2 nM	330 nM	90%	4.8 nM	1200 nM	55%	95%	24%	650 nM	65%
CCn1c2ccccc2c2cc(NC(=O)CCc3cc(-c4ccccc4F)n(C)n3)ccc21		> 10000 nM					> 10000 nM					
O=C(CCc1nc(-c2ccc(F)cc2Cl)no1)Nc1ccc(C(F)(F)F)cc1	120%	75 nM	58 nM	> 1000 nM	90%	38 nM	> 10000 nM		94%		> 1000 nM	
O=C(CCc1nc(-c2ccc(F)cc2Cl)no1)Nc1ccc(C(F)(F)F)nc1	120%	97 nM	73 nM	> 1000 nM	95%	78 nM	2800 nM	17%	96%		> 1000 nM	
CCn1c2ccccc2c2cc(NC(=O)CCc3nc(C4CCOCC4)no3)ccc21	94%	42 nM	0.38 nM	> 1000 nM	100%	2.4 nM	> 10000 nM		98%	23%	150 nM	110%
